The values that follow come from PubChem BioAssay.

Structures are written as SMILES. The source made the active and inactive calls.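 Rule for the calls, unless noted: active = inhibition above 20% together with a positive visual image hit; inconclusive = visual image hit but inhibition not above 20%; inactive = no visual image hit.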

Assay [1] in a line: inhibitors of TNFa-induced NFkB p65 translocation, primary screen, imaging, HUVEC, MLSMR starter and 10KST1 sets (AID 438).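 For inhibition: signal is the nuclear over cytoplasmic p65 intensity ratio per well.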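 Note: compound added about 3h40 before a 20 min TNFalpha stimulation.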 Conditions: HUVEC TNFa-induced p65 nuclear translocation; cell count: measured here: nuclei count (cytotoxicity indicator), at 2.08 µM; inhibition: at 2 µM, stronger effect = higher value, 0% TNFa-plus-vehicle, 100% no-TNFa wells.
Assay [2] in a line: inhibitors of mutant huntingtin aggregation, primary screen, imaging, exon1htt(103Q)mCFP cells, high-content imaging (AID 483;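 active = visual image review flags a hit and inhibition of aggregation exceeds 20%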;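 note: compound exposure lasted 3 days before fixation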;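 for nuclei count: percent of the per-plate median nuclei count of sample wells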). Conditions: exon1htt(103Q)mCFP cell line, aggregate imaging, at 2 µM; inhibition of aggregation: stronger effect = higher value; nuclei count: measured here: cell count, toxicity.
Assay [3] can be described thus: inhibitors of E-selectin induction by TNFa, primary screen, imaging, HUVEC, immunofluorescence, MLSMR starter and 10KST1 sets (AID 487;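 active = visually confirmed hit in the image check and inhibition above 20%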;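 for inhibition: signal is fraction of cell area covered by stained E-selectin grains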;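 for nuclei count: 100% = median nuclei count of all wells on the same plate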). Conditions: HUVEC TNFalpha-induced E-selectin immunofluorescence imaging, at 2 µM; inhibition: stronger effect = higher value; nuclei count: measured here: cell number, toxicity.
Assay [4] addresses Voltage-gated potassium channel subunit beta-2 (Rattus norvegicus) (UniProt P62483). Put plainly: KvBeta enzyme negative modulators, primary screen, biochemical, NADPH fluorescence (AID 622;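 active = fluorescence slope higher than the sample average by over 3 SD, cut at about -0.22 in these data, passing the limit was not always enough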;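 note: slope of raw intensity against log time taken from 70 to 1610 s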). Conditions: recombinant KvBeta, 4-cyanobenzaldehyde reduction, at 10 µM, stronger effect = higher value.
Assay [5] has the same target. Put plainly: KvBeta positive modulators, primary screen, biochemical, NADPH fluorescence (AID 623;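 active = NADPH fluorescence slope more negative than the mean of all samples by about 3 SD, 99.7% confidence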;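 note: fluorescence intensity change per second fitted from 20 to 320 s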). Conditions: Recombinant KvBeta, NADPH fluorescence decrease slope, 10 min; at 10 µM; stronger effect = lower value.
Assay [6] concerns the target Muscarinic acetylcholine receptor M4 (Homo sapiens) (UniProt P08173). The assay can be described thus: compounds altering M4/GIRK thallium flux, either direction, primary screen, M4 allosteric agonist project, cell-based, HEK293 M4/GIRK, BTC-AM (AID 625;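 active = fluorescence slope after compound addition differing from the mean of all tested samples at 99.7% confidence, mostly higher but some lower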;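 note: thallium influx through GIRK channels coupled to M4 in HEK293 cells with BTC-AM dye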). Conditions: at 10 µM, actives lie on both sides. Summed up: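 assay system = HEK293 cells with M4 receptor and GIRK channels | medium = pH 7.3 thallium assay buffer | doses = 10 µM final, single point | timing = cells overnight at 37 °C, BTC-AM loading 1 h, reads 2 min total | signal = BTC-AM fluorescence, 1 Hz kinetic reads | read-out = post-addition slope, 15–24 s, of baseline-normalized fluorescence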

A short description of assay [7]: inhibitors of Sendai virus-induced IRF3 signaling, primary screen, TLR/RLR signaling modifier project, cell-based, Sendai virus stimulus, luciferase, 10K MLSCN set (AID 602276;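 active = inhibition at or above 50% at 10 µM; inactive = inhibition below 50%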;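 note: firefly luciferase from ISG56 promoter only with Renilla not read in this screen; 0% = Sendai virus plus DMSO and 100% = medium plus DMSO without virus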). Conditions: HEK293 RL24 IRF3 luciferase reporter, at 10 µM, stronger effect = higher value. (In general: Reporter assays use an easily measured gene product as a stand-in for the process of interest.)

The nature of assay [8]: inhibitors of poly I:C-induced TLR3 signaling, primary screen, cell-based, poly I:C stimulus, luciferase, 10K MLSCN set (AID 602277;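 active = inhibition of the reporter signal at or above 50%; inactive = inhibition below 50%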). Conditions: HEK293-TLR3 RL24 IRF3 luciferase reporter, at 10 µM, stronger effect = higher value.

Sequence of Muscarinic acetylcholine receptor M4 (Homo sapiens) (P08173 whole entry, looked up): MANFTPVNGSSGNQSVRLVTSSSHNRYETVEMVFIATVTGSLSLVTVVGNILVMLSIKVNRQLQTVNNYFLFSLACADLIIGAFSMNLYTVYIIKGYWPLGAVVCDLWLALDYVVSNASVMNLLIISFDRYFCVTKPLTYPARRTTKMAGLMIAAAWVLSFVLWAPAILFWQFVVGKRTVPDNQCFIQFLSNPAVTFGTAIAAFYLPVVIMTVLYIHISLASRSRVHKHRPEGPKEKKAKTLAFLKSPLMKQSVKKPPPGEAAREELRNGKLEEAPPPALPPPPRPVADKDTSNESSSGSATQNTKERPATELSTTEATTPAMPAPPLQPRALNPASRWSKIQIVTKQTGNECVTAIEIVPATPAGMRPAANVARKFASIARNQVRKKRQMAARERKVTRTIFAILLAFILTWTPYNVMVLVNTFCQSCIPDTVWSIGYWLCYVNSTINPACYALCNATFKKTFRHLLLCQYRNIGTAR
Sequence of Voltage-gated potassium channel subunit beta-2 (Rattus norvegicus) (P62483 whole entry, looked up): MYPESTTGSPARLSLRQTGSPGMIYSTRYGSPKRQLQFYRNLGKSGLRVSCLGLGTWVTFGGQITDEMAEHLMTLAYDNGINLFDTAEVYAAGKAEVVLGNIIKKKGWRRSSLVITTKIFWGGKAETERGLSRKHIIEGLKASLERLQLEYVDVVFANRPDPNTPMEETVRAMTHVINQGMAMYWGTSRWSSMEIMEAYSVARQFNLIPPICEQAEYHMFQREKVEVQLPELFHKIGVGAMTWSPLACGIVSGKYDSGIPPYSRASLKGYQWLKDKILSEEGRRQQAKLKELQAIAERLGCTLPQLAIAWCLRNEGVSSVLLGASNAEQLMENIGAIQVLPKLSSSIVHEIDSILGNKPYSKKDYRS

As usually defined, the inhibition is the relative decrease from the control value, in per cent. Turning to `O=C(NCCCN1CCN(CCCNC(=O)c2ccc(F)cc2)CC1)c1ccc(F)cc1`, the cell count in assay [1] is 364. For the same compound, the inhibition in assay [1] was -1.1% (inactive); in assay [3], 4.2% (inactive); in assay [7], 14.8% (inactive); in assay [8], 23.9% (inactive). Also, the inhibition of aggregation in assay [2] was -1.8% (inactive). In addition, the nuclei count came to 109% in assay [2] and 102% in assay [3]. Moreover, the fluorescence slope in assay [4] was -0.528 (inactive); in assay [6], 0.00616 (inactive). Also, the NADPH fluorescence slope in assay [5] was 1.1e-05 (inactive).
Regarding `Cc1cccc2cc(CN(Cc3nnnn3Cc3ccccc3)C3CCCC3)c(=O)[nH]c12`, the cell count in assay [1] was determined as 561. The inhibition is -9% (inactive) in assay [1], -35.7% (inactive) in assay [3], 14.3% (inactive) in assay [7] and 15% (inactive) in assay [8]. Besides, the inhibition of aggregation in assay [2] was -39.5% (inactive). Also, the nuclei count in assay [2] came out at 76.4%; in assay [3], 111%. The fluorescence slope in assay [4] was -0.483 (inactive); in assay [6], 0.00509 (inactive). The NADPH fluorescence slope in assay [5] is -0.00011 (inactive).
On to `COC(=O)c1cccc(NC(=O)C2COc3ccccc3O2)c1C` (centres undefined), for which the cell count in assay [1] was determined as 349. Also, the inhibition is -3.3% (inactive) in assay [1], -10.1% (inactive) in assay [3], -2.98% (inactive) in assay [7] and -15.7% (inactive) in assay [8]. Also, the inhibition of aggregation in assay [2] was 13.6% (inactive). The nuclei count in assay [2] was 102%; in assay [3], 96.5%. Further, the fluorescence slope was -0.508 (inactive) in assay [4] and 0.0049 (inactive) in assay [6]. Also, the NADPH fluorescence slope in assay [5] was -1.7e-05 (inactive).
`CCSc1nc(O)c(CC)c(=O)n1C(C)CC` (centres undefined): the cell count in assay [1] was determined as 304. Moreover, the inhibition is 2.1% (inactive) in assay [1], -56.3% (inactive) in assay [3], -0.896% (inactive) in assay [7] and 4.86% (inactive) in assay [8]. The inhibition of aggregation in assay [2] is -3.7% (inactive). In addition, the values for the nuclei count in assay [2] and in assay [3] were 112% and 111%, respectively. The fluorescence slope in assay [4] is -0.556 (inactive); in assay [6], 0.00478 (inactive). In addition, in assay [5], the NADPH fluorescence slope is -3.6e-05 (inactive).
Consider `CCN(C(=O)c1c(-c2ccccc2)noc1C)c1ccccc1`, for which the cell count in assay [1] amounted to 600. The inhibition in assay [1] is 1% (inactive); in assay [3], -39.7% (inactive); in assay [7] it was 22.5% (inactive); in assay [8], 22.7% (inactive). Also, in assay [2], the inhibition of aggregation was 1.1% (inactive). Moreover, the nuclei count in assay [2] came out at 106%; in assay [3], 95.6%. For the same compound, the values for the fluorescence slope in assay [4] and in assay [6] were -0.534 (inactive) and 0.00432 (inactive), respectively. Besides, the NADPH fluorescence slope in assay [5] was -1.1e-05 (inactive).
As to `COc1ccc(-c2noc(CCC(=O)Nc3nc4ccccc4s3)n2)cc1`, the cell count in assay [1] came to 540. Moreover, the inhibition in assay [1] was -8.6% (inactive); in assay [3], -35% (inactive); in assay [7] it was -7.62% (inactive); in assay [8] it was -8.39% (inactive). Besides, the inhibition of aggregation in assay [2] is 21.7% (inactive). Besides, the nuclei count is 50.7% in assay [2] and 106% in assay [3]. In addition, the fluorescence slope in assay [4] was -0.586 (inactive); in assay [6] it was 0.0103 (inactive). Moreover, in assay [5], the NADPH fluorescence slope is -3.6e-05 (inactive).
Take `CCOC(=O)c1c(C)oc2ccc(OCC(N)=O)cc12`: the cell count in assay [1] stood at 794. In addition, the inhibition in assay [1] is -12.1% (inactive); in assay [3], 20.4% (inactive); in assay [7], 5.65% (inactive); in assay [8], 6.54% (inactive). In addition, the inhibition of aggregation in assay [2] was -6.7% (inactive). The nuclei count in assay [2] came to 36.5%; in assay [3] it was 93.5%. The fluorescence slope in assay [4] is -0.483 (inactive); in assay [6], 0.00617 (inactive). In assay [5], the NADPH fluorescence slope was -1.6e-05 (inactive).
As to `COc1ccccc1C1C(C(C)=O)=C(O)C(=O)N1CCc1ccccc1` (centres undefined), the cell count in assay [1] worked out at 373. Moreover, the inhibition in assay [1] was 9.5% (inactive); in assay [3], -33.5% (inactive); in assay [7] it was 10.7% (inactive); in assay [8], 18.1% (inactive). For the same compound, in assay [2], the inhibition of aggregation was -6.3% (inactive). For the same compound, the values for the nuclei count in assay [2] and in assay [3] were 105% and 103%, respectively. The fluorescence slope in assay [4] was -0.549 (inactive); in assay [6] it was 0.00483 (inactive). In addition, in assay [5], the NADPH fluorescence slope was -3.7e-05 (inactive).
Regarding `CCC(=O)Oc1ccc2c(C)cc(=O)oc2c1C`, the cell count in assay [1] came out at 328. Further, the inhibition is 3.4% (inactive) in assay [1], -42.2% (inactive) in assay [3], 10.7% (inactive) in assay [7] and -2.94% (inactive) in assay [8]. For the same compound, in assay [2], the inhibition of aggregation is -23.4% (inactive). Besides, the values for the nuclei count in assay [2] and in assay [3] were 98.2% and 108%, respectively. Moreover, the fluorescence slope in assay [4] was -0.554 (inactive); in assay [6] it was 0.00649 (inactive). In addition, the NADPH fluorescence slope in assay [5] was -4.5e-05 (inactive).
With `O=C1CCC(=O)N1OCCCOc1ccc(Br)cc1Cl`, in assay [1], the cell count worked out at 490. In addition, the inhibition in assay [1] is 1% (inactive); in assay [3] it was -76% (inactive); in assay [7] it was 16.1% (inactive); in assay [8], 18% (inactive). Besides, in assay [2], the inhibition of aggregation is 9% (inactive). The nuclei count in assay [2] amounted to 74.1%; in assay [3] it was 106%. For the same compound, the fluorescence slope is -0.456 (inactive) in assay [4] and 0.00805 (inactive) in assay [6]. The NADPH fluorescence slope in assay [5] was 2e-05 (inactive).
Consider `O=S1(=O)C=CC(Nc2cccc(Cl)c2)C1` (centres undefined), for which the cell count in assay [1] is 682. In addition, the inhibition in assay [1] was -1% (inactive); in assay [3], -7.5% (inactive); in assay [7], 22.9% (inactive); in assay [8], 30.3% (inactive). Moreover, the inhibition of aggregation in assay [2] is -6.1% (inactive). The nuclei count in assay [2] was found to be 97.2%; in assay [3], 98.1%. Besides, the fluorescence slope in assay [4] was -0.447 (inactive); in assay [6], 0.0065 (inactive). In addition, the NADPH fluorescence slope in assay [5] is -6.1e-05 (inactive).
As for `Oc1ccccc1C1=Nc2nc3ccccc3n2C(c2ccccc2)C1` (centres undefined), in assay [1], the cell count is 579. Also, the inhibition in assay [1] was 6.8% (inactive); in assay [3], -49.5% (inactive); in assay [7], -38.4% (inactive); in assay [8] it was -68.7% (inactive). Further, in assay [2], the inhibition of aggregation is 3.6% (inactive). Further, the nuclei count worked out at 107% in assay [2] and 102% in assay [3]. Besides, the fluorescence slope in assay [4] is -0.539 (inactive); in assay [6], 0.00255 (inactive). The NADPH fluorescence slope in assay [5] was -7.3e-05 (inactive).
As to `CC1CCCC(NC(=O)CSc2ncccc2C(=O)O)C1C` (centres undefined), in assay [1], the cell count was 660. The inhibition in assay [1] is -10% (inactive); in assay [3], -55.4% (inactive); in assay [7], 13.9% (inactive); in assay [8], 24.3% (inactive). The inhibition of aggregation in assay [2] was 7.4% (inactive). Moreover, the nuclei count was 117% in assay [2] and 112% in assay [3]. Further, the values for the fluorescence slope in assay [4] and in assay [6] were -0.566 (inactive) and 0.00597 (inactive), respectively. Besides, the NADPH fluorescence slope in assay [5] is -8.3e-06 (inactive).
Take `Cc1ccc(S(=O)(=O)N2CCCC2C(=O)n2nc(C)cc2C)cc1` (centres undefined): the cell count in assay [1] worked out at 432. The inhibition was -12.3% (inactive) in assay [1], 46.7% (inactive) in assay [3], 12.5% (inactive) in assay [7] and 19.1% (inactive) in assay [8]. Also, in assay [2], the inhibition of aggregation is 15.8% (inactive). The values for the nuclei count in assay [2] and in assay [3] were 86.2% and 93.5%, respectively. Further, the fluorescence slope is -0.341 (inactive) in assay [4] and 0.00537 (inactive) in assay [6]. Further, the NADPH fluorescence slope in assay [5] was -4.4e-05 (inactive).
